We go through 12 molecules from ChEMBL document CHEMBL3407409, “Synthesis of diethyl 4-substituted-2,6-dimethyl-1,4-dihydropyridine-3,5-dicarboxylates as a new series of inhibitors against yeast α-glucosidase” (Eur J Med Chem, 2015).

Active and inactive are the calls of the source. The rule behind the calls is not given here.

Assay [1] has as its target T1, Alpha-glucosidase MAL12 (Saccharomyces cerevisiae S288c, UniProt P53341). Description: Non-competitive inhibition of Saccharomyces cerevisiae alpha-glucosidase using p-nitrophenyl alpha-D-glucopyranoside as substrate preincubated for 15 mins by Lineweaver-Burk plot method. The method in brief: (§1)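 Kinetics on the yeast enzyme: 1/rate plotted against 1/substrate (Lineweaver-Burk) at several inhibitor levels, e.g. 60, 70 and 80 µM, to see effects on Km and Vmax. Ki taken from a replot of Lineweaver-Burk slopes against inhibitor concentration and checked by Dixon plot (1/rate against inhibitor concentration). Points are the mean of three experiments.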

The target in assay [2] is T1, Alpha-glucosidase MAL12. Description: Inhibition of Saccharomyces cerevisiae alpha-glucosidase using p-nitrophenyl alpha-D-glucopyranoside as substrate preincubated for 15 mins measured up to 30 mins by spectrophotometry. The method in brief:
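Yeast enzyme 0.2 U/mL held with graded inhibitor levels for 15 min at 37 °C in 0.1 M phosphate buffer pH 6.8, DMSO 7% final; p-nitrophenyl α-D-glucopyranoside 0.7 mM final added, A400 followed up to 30 min. DMSO-only control; % inhibition = 100 − (OD test/OD control) × 100.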

Assay [3] has as its target Oligo-1,6-glucosidase IMA1 (Saccharomyces cerevisiae S288c) (UniProt P53051). Description: Non-competitive inhibition of Saccharomyces cerevisiae alpha-glucosidase using p-nitrophenyl alpha-D-glucopyranoside as substrate preincubated for 15 mins by Dixon plot method. The method in brief: as §1
Assay [4] addresses Carbonic anhydrase 2 (Bos taurus) (UniProt P00921). Description: Inhibition of purified bovine erythrocyte carbonic anhydrase 2 using 4-PNA as substrate preincubated for 15 mins by spectrophotometry. The method in brief: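 Bovine erythrocyte CA-II (0.1 mg/mL stock) in 20 mM HEPES-Tris pH 7.4, DMSO 10% final, preincubated with compound for 15 min. Reaction started with 0.7 mM 4-nitrophenyl acetate (in ethanol). 4-Nitrophenol read at 400 nm each minute for 30 min. Triplicates at several concentrations.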

A further assay relates to Serpentes. As to the kind of experiment: Inhibition of snake venom phosphodiesterase-1 using bis-(p-nitropheny1) phosphate as substrate preincubated for 30 mins by spectrophotometry. The method in brief: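 Snake venom enzyme, 0.000742 U/well final, in 33 mM Tris–HCl pH 8.8 with 30 mM Mg-acetate. Pre-incubated 30 min with test samples. Substrate bis-(p-nitrophenyl) phosphate at 0.33 mM. Rate of p-nitrophenol release (change in OD/min) followed at 410 nm, 37 °C, in microplate format. Cysteine and EDTA used as positive controls. Run in triplicate.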

Assay [5] has as its target T2, Beta-glucuronidase (Homo sapiens) (UniProt P08236).
T2 sequence (whole entry): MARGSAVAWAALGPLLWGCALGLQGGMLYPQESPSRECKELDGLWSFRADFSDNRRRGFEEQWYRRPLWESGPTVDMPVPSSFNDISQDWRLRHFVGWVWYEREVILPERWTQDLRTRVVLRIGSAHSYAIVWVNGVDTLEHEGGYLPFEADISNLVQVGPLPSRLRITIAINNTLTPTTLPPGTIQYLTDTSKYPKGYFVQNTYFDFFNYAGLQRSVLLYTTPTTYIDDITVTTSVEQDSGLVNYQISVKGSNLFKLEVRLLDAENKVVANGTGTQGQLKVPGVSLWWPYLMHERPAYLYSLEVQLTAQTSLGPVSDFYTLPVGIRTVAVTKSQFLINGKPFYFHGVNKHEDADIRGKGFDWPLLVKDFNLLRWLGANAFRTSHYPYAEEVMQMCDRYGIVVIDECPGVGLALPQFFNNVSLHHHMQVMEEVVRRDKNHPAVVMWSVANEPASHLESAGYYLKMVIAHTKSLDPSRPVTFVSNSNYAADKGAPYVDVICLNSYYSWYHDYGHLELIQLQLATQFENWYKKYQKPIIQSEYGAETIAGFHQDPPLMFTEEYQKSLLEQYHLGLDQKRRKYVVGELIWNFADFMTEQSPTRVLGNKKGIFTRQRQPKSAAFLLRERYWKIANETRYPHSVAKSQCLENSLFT
Description: Inhibition of beta-glucuronidase (unknown origin) using p-nitrophenyl-beta-D-glucuronide as substrate preincubated for 30 mins by spectrophotometry. The method in brief:
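Enzyme (1 U) in 0.1 M acetate buffer held with compound (DMSO 2% final) at 37 °C for 30 min. Then 0.4 mM p-nitrophenyl-β-D-glucuronide added and p-nitrophenol read at 405 nm. Run in triplicate.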

The subject of another assay is 3T3. As to the kind of experiment: Cytotoxicity against […] 3T3 cells by MTT assay. Type of assay: cell-based. The settings on record: Mus musculus, NIH3T3. The method in brief: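 […] fibroblast 3T3 cells (2×10^5 cells/mL) grown overnight at 37 °C under CO2, then given serial dilutions (100–12.5 µg/mL) in DMEM with 5% FBS and penicillin/streptomycin. MTT (2 mg/mL in PBS) added for 4 h. Formazan dissolved in DMSO and read at 540 nm; viability taken as the OD ratio.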
In general terms: Tetrazolium assays rely on reduction of a dye to a coloured formazan, in cell work by metabolically active cells.

For assay [6], the target named is Oligo-1,6-glucosidase IMA1 (Saccharomyces cerevisiae S288c) (UniProt P53051). As to the kind of experiment: Ratio of acarbose IC50 to compound IC50 for Saccharomyces cerevisiae alpha-glucosidase using p-nitrophenyl alpha-D-glucopyranoside as substrate preincubated for 15 mins measured up to 30 mins by spectrophotometry.
Sequence of Oligo-1,6-glucosidase IMA1 (Saccharomyces cerevisiae S288c) (P53051 whole entry): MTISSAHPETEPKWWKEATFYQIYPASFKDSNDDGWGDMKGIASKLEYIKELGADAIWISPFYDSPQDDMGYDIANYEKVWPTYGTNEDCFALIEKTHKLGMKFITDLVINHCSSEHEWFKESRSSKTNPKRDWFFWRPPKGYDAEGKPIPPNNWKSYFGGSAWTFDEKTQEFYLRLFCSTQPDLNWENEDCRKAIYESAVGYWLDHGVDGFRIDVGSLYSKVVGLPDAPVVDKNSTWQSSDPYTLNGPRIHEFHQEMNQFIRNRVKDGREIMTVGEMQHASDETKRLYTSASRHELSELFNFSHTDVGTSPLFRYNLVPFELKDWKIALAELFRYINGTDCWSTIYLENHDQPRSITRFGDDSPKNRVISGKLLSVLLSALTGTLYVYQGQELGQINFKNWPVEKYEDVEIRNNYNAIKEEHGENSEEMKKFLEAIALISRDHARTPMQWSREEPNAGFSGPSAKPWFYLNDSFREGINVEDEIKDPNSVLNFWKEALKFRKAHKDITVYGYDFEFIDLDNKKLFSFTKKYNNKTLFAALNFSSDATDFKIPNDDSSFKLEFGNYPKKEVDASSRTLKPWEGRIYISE
Assay [7] has as its target T1, Alpha-glucosidase MAL12. Description: Competitive inhibition of Saccharomyces cerevisiae alpha-glucosidase using p-nitrophenyl alpha-D-glucopyranoside as substrate preincubated for 15 mins by Lineweaver-Burk plot method.

Sequence of Carbonic anhydrase 2 (Bos taurus) (P00921 2-260 limits assumed): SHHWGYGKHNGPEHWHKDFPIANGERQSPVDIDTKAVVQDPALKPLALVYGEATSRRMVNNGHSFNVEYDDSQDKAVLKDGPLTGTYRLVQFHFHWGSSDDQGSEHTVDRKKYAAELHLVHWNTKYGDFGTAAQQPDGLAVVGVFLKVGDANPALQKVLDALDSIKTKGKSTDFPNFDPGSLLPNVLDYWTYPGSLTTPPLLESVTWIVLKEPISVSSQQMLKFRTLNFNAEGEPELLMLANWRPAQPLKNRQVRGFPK
T1 sequence (P53341 whole entry): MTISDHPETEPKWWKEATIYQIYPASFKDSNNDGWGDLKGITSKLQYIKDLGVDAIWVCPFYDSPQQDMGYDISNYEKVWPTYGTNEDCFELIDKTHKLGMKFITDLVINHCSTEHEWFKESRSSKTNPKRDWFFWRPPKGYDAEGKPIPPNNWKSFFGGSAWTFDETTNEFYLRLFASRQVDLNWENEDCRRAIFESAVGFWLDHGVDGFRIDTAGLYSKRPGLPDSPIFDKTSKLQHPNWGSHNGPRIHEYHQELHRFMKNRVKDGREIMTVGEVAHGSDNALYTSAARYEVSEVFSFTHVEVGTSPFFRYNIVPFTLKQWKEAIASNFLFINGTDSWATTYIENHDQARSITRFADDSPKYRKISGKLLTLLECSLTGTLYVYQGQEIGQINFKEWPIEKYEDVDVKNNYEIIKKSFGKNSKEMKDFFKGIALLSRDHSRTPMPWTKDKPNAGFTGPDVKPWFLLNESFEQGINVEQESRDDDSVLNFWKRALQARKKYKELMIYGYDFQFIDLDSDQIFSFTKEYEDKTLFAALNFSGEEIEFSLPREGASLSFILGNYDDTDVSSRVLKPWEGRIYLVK

As a reminder, the Ki is the dissociation constant of the complex between target and ligand, obtained from inhibition or displacement. The low end stands for a stronger hold on the target, the high end for a looser hold on the target. Usually IC50 stands for the concentration at which inhibition is half-maximal. A high value points to weaker potency. In general, inhibition refers to the drop in the measured response relative to a control, in per cent. With `CCOC(=O)C1=C(C)NC(C)=C(C(=O)OCC)C1c1cccc([N+](=O)[O-])c1`, the affinity at Alpha-glucosidase MAL12 [1], expressed as Ki, was 25 µM. Further, the figures for the IC50 at Alpha-glucosidase MAL12 [2] and in the assay with 3T3 were 35 µM and greater than 30 µM, respectively. Further, in assay [3], the inhibition result was “Active”. The inhibition stood at 11.7% in assay [4], 11.4% in the assay with Serpentes and 22.3% in assay [5]. Further, the Ratio IC50 in assay [6] is 26.
Regarding `CCOC(=O)C1=C(C)NC(C)=C(C(=O)OCC)C1c1ccc(Cl)cc1`, the IC50 at Alpha-glucosidase MAL12 [2] was 72.4 µM; in the assay with 3T3 it was 27.9 µM.
`CCOC(=O)C1=C(C)NC(C)=C(C(=O)OCC)C1c1ccccc1F`: the values for the IC50 at Alpha-glucosidase MAL12 [2] and in the assay with 3T3 were 60.2 µM and greater than 30 µM, respectively.
Turning to `CCOC(=O)C1=C(C)NC(C)=C(C(=O)OCC)C1CCc1ccccc1`, the values for the 50% inhibitory concentration (IC50) on Alpha-glucosidase MAL12 [2] and in the assay with 3T3 were 112 µM and 26.7 µM, respectively.
On to `CCOC(=O)C1=C(C)NC(C)=C(C(=O)OCC)C1c1ccc(OC)cc1`, for which the half-maximal inhibitory concentration (IC50) on Alpha-glucosidase MAL12 [2] was 65.1 µM; in the assay on 3T3, greater than 30 µM. Also, the inhibition entry in assay [4] was “inactive”. Also, the results for the inhibition (with Serpentes; in [5]) were 8.1% and 12.4%, respectively.
As for `CCOC(=O)C1=C(C)NC(C)=C(C(=O)OCC)C1c1cccs1`, the IC50 is 74.3 µM on Alpha-glucosidase MAL12 [2] and greater than 30 µM in the assay with 3T3. The inhibition result in assay [4] and in assay [5] was “inactive” each time. In addition, in the assay on Serpentes, the inhibition was found to be 8%.
As to `CCCCC1C(C(=O)OCC)=C(C)NC(C)=C1C(=O)OCC`, the IC50 on Alpha-glucosidase MAL12 [2] came out at 122 µM.
Consider `CCOC(=O)C1=C(C)NC(C)=C(C(=O)OCC)C1c1ccc(C)cc1`, for which the concentration for half-maximal inhibition (IC50) at Alpha-glucosidase MAL12 [2] is 118 µM; in the assay with 3T3, greater than 30 µM.
For `CCOC(=O)C1=C(C)NC(C)=C(C(=O)OCC)C1c1ccc(O)c(O)c1`, the IC50 was determined as 274 µM against Alpha-glucosidase MAL12 [2] and 28.6 µM in the assay on 3T3.
With `CCOC(=O)C1=C(C)NC(C)=C(C(=O)OCC)C1c1ccc([N+](=O)[O-])cc1`, the IC50 at Alpha-glucosidase MAL12 [2] is 51 µM; in the assay with 3T3, greater than 30 µM. This molecule registered an inhibition constant (Ki) at Alpha-glucosidase MAL12 [7] of 66 µM. Moreover, the figures for the inhibition (in [4]; in the assay with Serpentes; in [5]) were 9.7%, 20.3% and 14.1%, respectively. Moreover, the Ratio IC50 in [6] worked out at 18.
As to `CCOC(=O)C1=C(C)NC(C)=C(C(=O)OCC)C1c1ccc(SC)cc1`, the 50% inhibitory concentration (IC50) against Alpha-glucosidase MAL12 [2] was 97.4 µM; in the assay on 3T3, greater than 30 µM.
Consider `CCOC(=O)C1=C(C)NC(C)=C(C(=O)OCC)C1c1ccc(OCC)cc1`, for which the IC50 at Alpha-glucosidase MAL12 [2] is 124 µM; with 3T3 it was greater than 30 µM.
